Data as given in paper PMC9177108 (The Oncologist, 2022).

Assay: Plasma pharmacokinetics
Type: in vivo, human
Conditions: for AUC(0-t) / AUC / Vd/F / half-life / k el / Cmax / concentration at 15 day / MRT: human, plasma, 10 mg; for AUC: AUCss; for Vd/F: V z/F; for Cmax: C max; for concentration at 15 day: Css; for Css, max, Mean ± SD: C1D15, 10 mg p.o.
In short: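 Test compound was given at 10 mg orally, either continuously daily or 3 weeks on/1 week off. Plasma PK was sampled on cycle 1 day 1 after a single dose for Tmax, Cmax, AUC0-24h, AUC0-t, AUC0-∞, λz, t1/2, CL/F, Vz/F, %AUCex and MRT. After multiple doses, steady-state parameters were Css max/min/avg, Tss,max, AUCss, CLss/F, Vss/F, %Fluctuation and accumulation ratios. […]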

[1] = oral, GeoMean(%CVb), single dose, C1D1, continuous arm (n = 5)
[2] = oral, GeoMean(%CVb), single dose, C1D1, intermittent arm (n = 4)
[3] = multiple dose, C1D15, continuous arm (n=5)
[4] = multiple dose, C1D15, intermittent arm (n=4)
[5] = single dose, C1D1, continuous arm (n = 5)

CNC(=O)c1cccc2cc(Oc3ccnc4cc(OCC5(N)CC5)c(OC)cc34)ccc12 [Lucitanib]
time at which steady state is reached (trough levels) (10 mg p.o. once daily): ≤ 15 days
AUC(0-t) (AUC0-t, GeoMean(%CVb), single dose, C1D1, continuous arm (n = 5)): 2370 ng·h/mL
AUC(0-t) (AUC0-t, GeoMean(%CVb), single dose, C1D1, intermittent arm (n = 4)): 2720 ng·h/mL
AUC (GeoMean(%CVb), multiple dose, C1D15, continuous arm (n=5)): 6170 ng·h/mL
AUC (GeoMean(%CVb), multiple dose, C1D15, intermittent arm (n=4)): 9160 ng·h/mL
AUC (Mean ± SD, multiple dose, C1D15, continuous arm (n=5)): 6670 ± 2630 ng·h/mL
AUC (Mean ± SD, multiple dose, C1D15, intermittent arm (n=4)): 9680 ± 3710 ng·h/mL
Vd/F (GeoMean(%CVb), single dose, C1D1, continuous arm (n = 5)): 68 L
Vd/F (GeoMean(%CVb), single dose, C1D1, intermittent arm (n = 4)): 58.1 L
Vd/F (Mean ± SD, single dose, C1D1, continuous arm (n = 5)): 75.2 ± 40.2 L
Vd/F (Mean ± SD, single dose, C1D1, intermittent arm (n = 4)): 60.8 ± 19.8 L
half-life (t 1/2, GeoMean(%CVb), single dose, C1D1, continuous arm (n = 5)): 21.9 h
half-life (t 1/2, GeoMean(%CVb), single dose, C1D1, intermittent arm (n = 4)): 22.1 h
half-life (t 1/2, Mean ± SD, single dose, C1D1, continuous arm (n = 5)): 23.8 ± 11.8 h
half-life (t 1/2, Mean ± SD, single dose, C1D1, intermittent arm (n = 4)): 24.8 ± 15.5 h
k el (λ z, GeoMean(%CVb), single dose, C1D1, continuous arm (n = 5)): 8.33e-06 s⁻¹
k el (λ z, GeoMean(%CVb), single dose, C1D1, intermittent arm (n = 4)): 8.33e-06 s⁻¹
k el (λ z, Mean ± SD, single dose, C1D1, continuous arm (n = 5)): 8.33e-06 s⁻¹
k el (λ z, Mean ± SD, single dose, C1D1, intermittent arm (n = 4)): 8.33e-06 s⁻¹
k el (λz, Mean ± SD, multiple dose, C1D15, continuous arm (n=5)): 5.56e-06 s⁻¹
k el (λz, Mean ± SD, multiple dose, C1D15, intermittent arm (n=4)): 5.56e-06 s⁻¹
AUC(0-t) (oral, AUC0-24h, GeoMean(%CVb), single dose, C1D1, continuous arm (n = 5)): 2410 ng·h/mL
AUC(0-t) (oral, AUC0-24h, GeoMean(%CVb), single dose, C1D1, intermittent arm (n = 4)): 2770 ng·h/mL
AUC(0-t) (oral, AUC0-24h, Mean ± SD, single dose, C1D1, continuous arm (n = 5)): 2560 ± 858 ng·h/mL
AUC(0-t) (oral, AUC0-24h, Mean ± SD, single dose, C1D1, intermittent arm (n = 4)): 3110 ± 1890 ng·h/mL
AUC(0-t) (oral, AUC0-t, Mean ± SD, single dose, C1D1, continuous arm (n = 5)): 2510 ± 834 ng·h/mL
AUC(0-t) (oral, AUC0-t, Mean ± SD, single dose, C1D1, intermittent arm (n = 4)): 3030 ± 1750 ng·h/mL
Cmax [1]: 261 ng/mL
Cmax [2]: 228 ng/mL
concentration at 15 day (oral, avg, GeoMean(%CVb), multiple dose, C1D15, continuous arm (n=5)): 257 ng/mL
concentration at 15 day (oral, avg, GeoMean(%CVb), multiple dose, C1D15, intermittent arm (n=4)): 382 ng/mL
concentration at 15 day (oral, avg, Mean ± SD, multiple dose, C1D15, continuous arm (n=5)): 278 ± 110 ng/mL
concentration at 15 day (oral, avg, Mean ± SD, multiple dose, C1D15, intermittent arm (n=4)): 403 ± 155 ng/mL
concentration at 15 day (oral, min, GeoMean(%CVb), multiple dose, C1D15, continuous arm (n=5)): 176 ng/mL
concentration at 15 day (oral, min, GeoMean(%CVb), multiple dose, C1D15, intermittent arm (n=4)): 284 ng/mL
concentration at 15 day (oral, min, Mean ± SD, multiple dose, C1D15, continuous arm (n=5)): 203 ± 93.5 ng/mL
concentration at 15 day (oral, min, Mean ± SD, multiple dose, C1D15, intermittent arm (n=4)): 303 ± 118 ng/mL
MRT [1]: 32.2 h
MRT [2]: 32.6 h
MRT (oral, Mean ± SD, single dose, C1D1, continuous arm (n = 5)): 34.2 ± 14.3 h
MRT (oral, Mean ± SD, single dose, C1D1, intermittent arm (n = 4)): 36.3 ± 21.6 h
k el (oral, λz, GeoMean(%CVb), multiple dose, C1D15, continuous arm (n=5)): 2.78e-06 s⁻¹
k el (oral, λz, GeoMean(%CVb), multiple dose, C1D15, intermittent arm (n=4)): 5.56e-06 s⁻¹
Css, max, Mean ± SD (multiple dose, continuous arm (n=5)): 482.80 ± 271.81 ng/mL
Css, max, Mean ± SD (multiple dose, intermittent arm (n=4)): 608.50 ± 169.48 ng/mL
%Fluctuation, GeoMean(%CVb) [3]: 90.75(63.71) %
%Fluctuation, Mean ± SD [3]: 104.26 ± 61.47%
CLss/F, GeoMean(%CVb) [3]: 1.62(49.01) L/hour
CLss/F, Mean ± SD [3]: 1.78 ± 0.93 L/h
Css, max, GeoMean(%CVb) [3]: 435.78(50.87) ng/mL
R ac, AUC (accumulation ratio based on AUC), Mean ± SD [3]: 2.62 ± 0.55
R ac, Cmax (accumulation ratio based on Cmax), Mean ± SD [3]: 1.98 ± 1.20
Tss, max, Median [3]: 2.97 h
%Fluctuation, GeoMean(%CVb) [4]: 79.03(27.10) %
%Fluctuation, Mean ± SD [4]: 81.15 ± 21.54%
CLss/F, GeoMean(%CVb) [4]: 1.09(40.16) L/hour
CLss/F, Mean ± SD [4]: 1.15 ± 0.45 L/h
Css, max, GeoMean(%CVb) [4]: 590.42(29.26) ng/mL
R ac, AUC (accumulation ratio based on AUC), Mean ± SD [4]: 3.38 ± 0.84
R ac, Cmax (accumulation ratio based on Cmax), Mean ± SD [4]: 2.67 ± 0.69
Tss, max, Median [4]: 1.98 h
%AUCex, GeoMean(%CVb) [5]: 47.22(22.24) %
%AUCex, Mean ± SD [5]: 48.16 ± 10.87%
